# Measurements as given in ChEMBL document CHEMBL4732220, “Design, synthesis and biological evaluation of mono- and bisquinoline methanamine derivatives as potential antiplasmodial agents” (Bioorg Med Chem Lett, 2021).
# Assays:
# [1] = Cytotoxicity against human HeLa cells assessed as cell viability at 20 uM relative to control; assay type: cell-based; settings: read-out: Activity
# Summary of the method: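 Mammalian HeLa cells incubated with test compound at a single 20 µM concentration. Read-out is the percentage of viable cells remaining after incubation.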
# Plasmodium falciparum [2] = test: Antiplasmodial activity against chloroquine-sensitive Plasmodium falciparum 3D7 assessed as parasite growth inhibition; assay type: functional, organism-based
# Summary of the method: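 In vitro growth inhibition of P. falciparum 3D7. IC50 reported in µM, with 20 µM as the highest concentration tested.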
# Plasmodium falciparum [3] = test: Antimalarial activity against synchronized ring stage chloroquine-sensitive Plasmodium falciparum assessed as parasite growth inhibition incubated for 48 hrs in presence of 10% human plasma by hypoxanthine assay; assay type: functional, organism-based
smiles,measurement,setting,value
COc1nc2cc(C)cc(C)c2cc1CNCc1cccs1,viability at 20 µM,[1],87.5%
same,IC50,Plasmodium falciparum [2],> 20 µM
COc1nc2cc(C)cc(C)c2cc1CN(Cc1cccs1)Cc1cc2cc(C)ccc2nc1Cl,viability at 20 µM,[1],86%
same,IC50,Plasmodium falciparum [2],> 20 µM
Cc1ccc2nc(Cl)c(CN(Cc3cccnc3)Cc3cc4c(C)cc(C)cc4nc3Cl)cc2c1,viability at 20 µM,[1],80.3%
same,IC50,Plasmodium falciparum [2],7.6 µM
COc1ccc2nc(Cl)c(CN(Cc3cccs3)Cc3cc4cc(C)ccc4nc3OC)cc2c1,viability at 20 µM,[1],103%
same,IC50,Plasmodium falciparum [2],13.4 µM
Cc1ccc2nc(Cl)c(CN(Cc3ccccn3)Cc3cc4cc(C)ccc4nc3Cl)cc2c1,viability at 20 µM,[1],93%
same,IC50,Plasmodium falciparum [2],> 20 µM
Clc1nc2ccccc2cc1CN(Cc1ccccn1)Cc1cc2ccccc2nc1Cl,viability at 20 µM,[1],90.6%
same,IC50,Plasmodium falciparum [2],> 20 µM
Clc1ccc2nc(Cl)c(CN(c3ccccc3)c3nnc(-c4ccccc4)o3)cc2c1,IC50,Plasmodium falciparum [3],0.089 µM
COc1nc2ccccc2cc1CNCc1ccco1,viability at 20 µM,[1],88.9%
same,IC50,Plasmodium falciparum [2],> 20 µM
COc1nc2ccc(F)cc2cc1CN(Cc1cccnc1)Cc1cc2cc(C)ccc2nc1Cl,viability at 20 µM,[1],92.6%
same,IC50,Plasmodium falciparum [2],9.6 µM
COc1nc2ccc(F)cc2cc1CNCc1cccnc1,viability at 20 µM,[1],97.2%
same,IC50,Plasmodium falciparum [2],17.9 µM
COc1nc2ccc(F)cc2cc1CNCc1cccs1,viability at 20 µM,[1],93.5%
same,IC50,Plasmodium falciparum [2],> 20 µM
COc1nc2ccc(Cl)cc2cc1CNCc1cccnc1,viability at 20 µM,[1],100%
same,IC50,Plasmodium falciparum [2],16.8 µM
COc1ccc2nc(OC)c(CNCc3cccs3)cc2c1,viability at 20 µM,[1],93.2%
same,IC50,Plasmodium falciparum [2],> 20 µM
COc1nc2cc(C)cc(C)c2cc1CN(Cc1cccnc1)Cc1cc2cc(C)ccc2nc1Cl,viability at 20 µM,[1],77.6%
same,IC50,Plasmodium falciparum [2],12.3 µM
COc1nc2cc(C)cc(C)c2cc1CNCc1ccccn1,viability at 20 µM,[1],56.7%
same,IC50,Plasmodium falciparum [2],0.23 µM
COc1nc2cc(C)cc(C)c2cc1CNCc1cccnc1,viability at 20 µM,[1],76.7%
same,IC50,Plasmodium falciparum [2],> 20 µM
COc1nc2ccccc2cc1CNCc1cccs1,viability at 20 µM,[1],89.9%
same,IC50,Plasmodium falciparum [2],> 20 µM
COc1nc2ccc(C)cc2cc1CNCc1cccnc1,viability at 20 µM,[1],99.5%
same,IC50,Plasmodium falciparum [2],13.4 µM
COc1nc2ccc(C)cc2cc1CNCc1cccs1,viability at 20 µM,[1],99.7%
same,IC50,Plasmodium falciparum [2],> 20 µM
Clc1nc2ccccc2cc1CNCc1ccncc1,viability at 20 µM,[1],73.7%
same,IC50,Plasmodium falciparum [2],2.3 µM
Oc1ccc2nc(Cl)c(CN(Cc3ccccn3)Cc3cc4cc(O)ccc4nc3Cl)cc2c1,viability at 20 µM,[1],88.8%
same,IC50,Plasmodium falciparum [2],2.5 µM
COc1nc2ccccc2cc1CN(Cc1ccccn1)Cc1cc2ccccc2nc1Cl,viability at 20 µM,[1],89.9%
same,IC50,Plasmodium falciparum [2],> 20 µM
COc1ccc2nc(OC)c(CNCc3cccnc3)cc2c1,viability at 20 µM,[1],100%
same,IC50,Plasmodium falciparum [2],12.8 µM
COc1nc2ccc(C)cc2cc1CN(Cc1ccccn1)Cc1cc2cc(C)ccc2nc1OC,viability at 20 µM,[1],93.3%
same,IC50,Plasmodium falciparum [2],> 20 µM
COc1nc2ccccc2cc1CN(Cc1ccco1)Cc1cc2cc(C)ccc2nc1Cl,viability at 20 µM,[1],84.4%
same,IC50,Plasmodium falciparum [2],12.8 µM
Clc1nc2ccccc2cc1CNCc1ccccn1,viability at 20 µM,[1],65.6%
same,IC50,Plasmodium falciparum [2],> 20 µM
Cc1cc(C)c2cc(CNCc3cccnc3)c(Cl)nc2c1,viability at 20 µM,[1],77.2%
same,IC50,Plasmodium falciparum [2],> 20 µM
COc1nc2ccc(C)cc2cc1CN(Cc1cccs1)Cc1cc2cc(C)ccc2nc1Cl,viability at 20 µM,[1],87.9%
same,IC50,Plasmodium falciparum [2],12.6 µM
COc1nc2ccc(F)cc2cc1CN(Cc1cccs1)Cc1cc2cc(C)ccc2nc1Cl,viability at 20 µM,[1],95.2%
same,IC50,Plasmodium falciparum [2],11.3 µM
COc1nc2ccccc2cc1CN(Cc1ccccn1)Cc1cc2ccccc2nc1OC,viability at 20 µM,[1],89%
same,IC50,Plasmodium falciparum [2],3.5 µM
COc1nc2ccccc2cc1CNCc1ccccn1,viability at 20 µM,[1],44.3%
same,IC50,Plasmodium falciparum [2],1.4 µM
COc1ccc2nc(OC)c(CN(Cc3cccs3)Cc3cc4cc(C)ccc4nc3Cl)cc2c1,viability at 20 µM,[1],99.2%
same,IC50,Plasmodium falciparum [2],0.93 µM
COc1nc2cc(C)cc(C)c2cc1CN(Cc1ccccn1)Cc1cc2c(C)cc(C)cc2nc1OC,viability at 20 µM,[1],90.1%
same,IC50,Plasmodium falciparum [2],2.8 µM
Fc1ccc2nc(Cl)c(CN(Cc3ccccn3)Cc3cc4cc(F)ccc4nc3Cl)cc2c1,viability at 20 µM,[1],98.7%
same,IC50,Plasmodium falciparum [2],9.8 µM
COc1ccc2nc(Cl)c(CN(Cc3cccs3)Cc3cc4c(C)cc(C)cc4nc3OC)cc2c1,viability at 20 µM,[1],85.4%
same,IC50,Plasmodium falciparum [2],> 20 µM
C=C[C@H]1CN2CC[C@H]1C[C@H]2[C@H](O)c1ccnc2ccc(OC)cc12 [QUININE],IC50,Plasmodium falciparum [3],0.826 µM
COc1nc2ccccc2cc1CNCc1cccnc1,viability at 20 µM,[1],89.9%
same,IC50,Plasmodium falciparum [2],13.4 µM
COc1ccc2nc(OC)c(CN(Cc3ccccn3)Cc3cc4cc(OC)ccc4nc3OC)cc2c1,viability at 20 µM,[1],79.5%
same,IC50,Plasmodium falciparum [2],3.4 µM
COc1nc2cc(C)cc(C)c2cc1CNCc1ccncc1,viability at 20 µM,[1],60.7%
same,IC50,Plasmodium falciparum [2],12 µM
COc1nc2ccccc2cc1CNCc1ccncc1,viability at 20 µM,[1],69.9%
same,IC50,Plasmodium falciparum [2],2.1 µM
COc1ccc2nc(Cl)c(CN(Cc3ccccn3)Cc3cc4cc(OC)ccc4nc3Cl)cc2c1,viability at 20 µM,[1],83.8%
same,IC50,Plasmodium falciparum [2],> 20 µM
COc1nc2ccccc2cc1CN(Cc1cccnc1)Cc1cc2cc(C)ccc2nc1Cl,viability at 20 µM,[1],98.3%
same,IC50,Plasmodium falciparum [2],9.8 µM
